Values belong to the molecule of their own block, whether it stands above or below them.
How the values were obtained:
[1] = system: Human immunodeficiency virus 1; test: Antiviral activity against HIV1 infected in human HeLa P4/R5 cells assessed as inhibition of viral replication; assay type: functional, organism-based; conditions: Human immunodeficiency virus 1, HeLa
Method in brief: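 Single-cycle assay in P4/R5 HeLa cells carrying an HIV LTR-driven, Tat-activated β-galactosidase gene. Cells kept in phenol red-free DMEM with 10% FBS and 0.5 μg/ml puromycin. Virus stock titred on these cells by threefold endpoint dilution (Reed-Muench). At least three independent experiments.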

HepG2 [2] = test: Mitochondrial toxicity in human HepG2 cells assessed as percent mitochondrial DNA production at 10 uM after 14 days by real-time PCR relative to control; assay type: cell-based; conditions: hepg2, 336 h
Method in brief: (§1)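 Low-passage HepG2 cells seeded at 5,000 cells/well on collagen-coated plates and cultured 14 days with 10 or 100 μM NRTI. mtDNA and β-actin DNA quantified by real-time PCR in duplicate; mtDNA normalized to β-actin and expressed relative to untreated cells. At least two independent experiments; ranges given.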

HepG2 [3] = test: Mitochondrial toxicity in human HepG2 cells assessed as percent lactic acid production at 10 uM after 14 days by real-time PCR relative to beta-actin DNA; assay type: cell-based; conditions: hepg2, 336 h
Method in brief: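 HepG2 cells cultured 14 days with 10 or 100 μM NRTI. Lactic acid quantified with a D-/L-lactic acid enzymatic test kit and expressed relative to β-actin DNA and to untreated control.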

[4] = system: Human immunodeficiency virus 1; test: Antiviral activity against HIV1 infected in human PBMC assessed as inhibition of viral replication; assay type: functional, organism-based
Method in brief: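 PBMC from healthy seronegative donors, isolated on a Ficoll-Hypaque gradient and stimulated with PHA for 2-3 days before infection. At least three independent experiments.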

beta-actin DNA = test: Mitochondrial toxicity in human HepG2 cells assessed as percent inhibition of beta-actin DNA at 10 uM after 14 days by real-time PCR; assay type: cell-based; method in brief: as §1
[5] = system: Human immunodeficiency virus 1; test: Antiviral activity against HIV1 infected in human MT2 cells assessed as inhibition of viral replication; assay type: functional, organism-based; conditions: Human immunodeficiency virus 1, MT2
mitochondrial DNA = test: Mitochondrial toxicity in human HepG2 cells assessed as percent inhibition of mitochondrial DNA at 10 uM after 14 days by real-time PCR; assay type: cell-based; method in brief: as §1
PBMC = test: Drug level in PHA-stimulated human PBMC measured per 10^6 cells at 10 uM after 12 hrs by LC-MS analysis; assay type: ADME, cell-based
Method in brief: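 PHA-stimulated human PBMC (24-30 × 10⁶ cells) exposed to a range of nucleoside concentrations for 12 h at 37°C in 5% CO2. […] Triphosphate reported in pmol/10⁶ cells. At least three experiments, mean ± SD.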

[6] = target: Human immunodeficiency virus type 1 reverse transcriptase (Human immunodeficiency virus 1) (UniProt Q72547); test: Ratio of Kpol to Kd for HIV1 reverse transcriptase
Method in brief: (§2)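 Pre-steady-state rapid quench with purified WT HIV-1 RT. Quenched with 0.5 M EDTA between 10 ms and 30 min. Products resolved on 7 M urea-16% polyacrylamide gels. Gives kpol and Kd; selectivity = (kpol/Kd)dNTP/(kpol/Kd)NRTI-TP. At least three independent experiments, mean ± SD.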

[7] = target: Human immunodeficiency virus type 1 reverse transcriptase (Human immunodeficiency virus 1) (UniProt Q72547); test: Selectivity, ratio of Kpol to Kd for dATP to Kpol to Kd for compound at HIV1 reverse transcriptase; method in brief: as §2
[8] = target: Human immunodeficiency virus type 1 reverse transcriptase (Human immunodeficiency virus 1, UniProt Q72547); test: Binding affinity to HIV1 reverse transcriptase; method in brief: as §2
[9] = target: Human immunodeficiency virus type 1 reverse transcriptase (Human immunodeficiency virus 1) (UniProt Q72547); test: Activity at HIV1 reverse transcriptase measured after 30 mins; method in brief: as §2
[10] = target: Human immunodeficiency virus type 1 reverse transcriptase (Human immunodeficiency virus 1) (UniProt Q72547); test: Selectivity, ratio of Kpol to Kd for TTP to Kpol to Kd for compound at HIV1 reverse transcriptase; method in brief: as §2
[11] = system: Human immunodeficiency virus 1; test: Antiviral activity against HIV1 harboring reverse transcriptase K65R mutant infected in human HeLa P4/R5 cells assessed as inhibition of viral replication; assay type: functional, organism-based; conditions: Human immunodeficiency virus 1, HeLa
Method in brief: (§3)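 Single-replication-cycle assay in P4/R5 cells: HeLa stably carrying a Tat-activated β-galactosidase gene under an HIV LTR promoter, grown in phenol red-free DMEM with 10% FBS and 0.5 μg/ml puromycin. Virus stocks were titred in P4/R5 cells by threefold endpoint dilution (Reed–Muench).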

[12] = system: Human immunodeficiency virus 1; test: Ratio of IC50 for HIV1 harboring reverse transcriptase K65R mutant infected in human HeLa P4/R5 cells to wild type HIV1 infected in human HeLa P4/R5 cells; assay type: functional; method in brief: as §3
[13] = target: Human immunodeficiency virus type 1 reverse transcriptase (Human immunodeficiency virus 1) (UniProt Q72547); test: Selectivity, ratio of Kpol to Kd for dGTP to Kpol to Kd for compound at HIV1 reverse transcriptase; method in brief: as §2
[14] = target: Human immunodeficiency virus type 1 reverse transcriptase (Human immunodeficiency virus 1) (UniProt Q72547); test: Selectivity, ratio of Kpol to Kd for dCTP to Kpol to Kd for compound at HIV1 reverse transcriptase; method in brief: as §2

Compound: Nc1ccn([C@H]2CC[C@@H](CO)O2)c(=O)n1 [ZALCITABINE]
IC50 [1]: 1.4 µM
Activity (HepG2 [2]): 0.3%
Activity (HepG2 [3]): 170%
IC50 [4]: 0.2 µM
inhibition at 336 h, 10 µM (beta-actin DNA): 61.4%
IC50 [5]: 0.13 µM
inhibition at 336 h, 10 µM (mitochondrial DNA): 99.9%

Compound: [N-]=[N+]=N[C@H]1C[C@H](n2cnc3c(=O)[nH]c(N)nc32)O[C@@H]1CO
Drug uptake (PBMC): 0.2 pmol

Compound: Cc1cn([C@H]2C[C@H](N=[N+]=[N-])[C@@H](COP(=O)(O)OP(=O)(O)OP(=O)(O)O)O2)c(=O)[nH]c1=O
Ratio [6]: 4.4 µM⁻¹ s⁻¹
Selectivity ratio [10]: 1
Activity [9]: 8.8 s⁻¹

Compound: CC(C)OC(=O)OCOP(=O)(CO[C@H](C)Cn1cnc2c(N)ncnc21)OCOC(=O)OC(C)C.O=C(O)/C=C/C(=O)O [TENOFOVIR DISOPROXIL FUMARATE]
IC50 [1]: 4.7 µM
IC50 [11]: 11.4 µM
IC50 [4]: 0.014 µM
IC50 [5]: 0.54 µM
Ratio IC50 [12]: 2.5

Compound: Nc1nc(=O)n([C@@H]2CS[C@H](CO)O2)cc1F [EMTRICITABINE]
IC50 [1]: 0.17 µM
IC50 [4]: 0.001 µM
IC50 [5]: 0.044 µM

Now from value to molecule:

Ratio [6]: 1 µM⁻¹ s⁻¹
Selectivity ratio [7]: 7.5
Kd [8]: 5.3 µM
Activity [9]: 5.4 s⁻¹
Compound: Nc1ncnc2c1ncn2[C@H]1CC[C@@H](COP(=O)(O)OP(=O)(O)OP(=O)(O)O)O1 [DDA-TRIPHOSPHATE]

Ratio [6]: 10.2 µM⁻¹ s⁻¹
Selectivity ratio [7]: 0.7
Kd [8]: 2.3 µM
Activity [9]: 23.2 s⁻¹
Compound: [N-]=[N+]=N[C@H]1C[C@H](n2cnc3c(N)ncnc32)O[C@@H]1COP(=O)(O)OP(=O)(O)OP(=O)(O)O

Ratio [6]: 1.6 µM⁻¹ s⁻¹
Kd [8]: 2.7 µM
Selectivity ratio [10]: 2.6
Activity [9]: 4.3 s⁻¹
Compound: Cc1cn([C@H]2C=C[C@@H](COP(=O)(O)OP(=O)(O)OP(=O)(O)O)O2)c(=O)[nH]c1=O [STAVUDINE TRIPHOSPHATE]

Ratio [6]: 0.16 µM⁻¹ s⁻¹
Kd [8]: 4 µM
Selectivity ratio [13]: 11.2
Activity [9]: 0.6 s⁻¹
Compound: Nc1nc(=O)c2ncn([C@H]3C=C[C@@H](COP(=O)(O)OP(=O)(O)OP(=O)(O)O)C3)c2[nH]1 (single isomer, unassigned) [CARBOVIR 5'-TRIPHOSPHATE, (-)-]

Ratio [6]: 0.06 µM⁻¹ s⁻¹
Selectivity ratio [14]: 17.8
Activity [9]: 0.023 s⁻¹
Compound: Nc1ccn([C@@H]2CS[C@H](COP(=O)(O)OP(=O)(O)OP(=O)(O)O)O2)c(=O)n1

Ratio [6]: 1.4 µM⁻¹ s⁻¹
Selectivity ratio [7]: 5.3
Kd [8]: 4.3 µM
Activity [9]: 6.2 s⁻¹
Compound: C[C@H](Cn1cnc2c(N)ncnc21)OCP(=O)(O)OP(=O)(O)OP(=O)(O)O
